From ChEMBL document CHEMBL1152638, “Natural product leads for drug discovery: isolation, synthesis and biological evaluation of 6-cyano-5-methoxyindolo[2,3-a]carbazole based ligands as antibacterial agents” (Bioorg Med Chem, 2009)
Converted amounts (≈) assume the structure as drawn. Counter-ions that a name gives are not always drawn.

What was measured:
Bacillus anthracis = assay: Antibacterial activity against Bacillus anthracis deltaANR after 14 hrs by microplate alamar blue assay; format: functional
[1] = system: Mycobacterium tuberculosis; assay: Antitubercular activity against Mycobacterium tuberculosis H37Rv after 16 to 24 hrs by microplate alamar blue assay; format: functional
Outline: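 H37Rv (ATCC 27294) in Middlebrook 7H12; twofold dilutions from 12.8 mM DMSO stocks, final 128 to 0.5 μM; 1 × 10^5 cfu/mL inoculum, aerobic 37 °C. Day 7: Tween 80 plus Alamar Blue added, then 16–24 h more. Fluorescence ex 530/em 590 nm; MIC is lowest concentration giving ≥90% reduction versus bacteria-only controls; rifampin, isoniazid positive controls.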

Human alphaherpesvirus 2 = assay: Antiviral activity against HSV2 infected in mink lung cells assessed as reduction in viral titer at 1 ug/ml; format: functional; design: scale not given: the % may be the effect or the level left
[2] = Cytotoxicity against human KB cells; format: cell-based; conditions: read-out: MIC
[3] = Cytotoxicity against human LoVo cells; format: cell-based; conditions: read-out: MIC

Structure (SMILES)	MIC (Bacillus anthracis) [µM]	MIC [1] [µM]	Activity (Human alphaherpesvirus 2) [%]	MCC [2] [µg/mL]	MCC [3] [µg/mL]
COc1c(C#N)c2c3ccccc3n(C)c2c2[nH]c3ccccc3c12	> 200	> 128			
CN[C@@H]1C[C@H]2O[C@@](C)([C@@H]1OC)n1c3ccccc3c3c4c(c5c6ccccc6n2c5c31)C(=O)NC4 [STAUROSPORINE]	128 (≈ 59.7 µg/mL)	14.7 (≈ 6.86 µg/mL)			
COc1c(C(N)=O)c2c3ccccc3[nH]c2c2c1c1ccccc1n2C		> 128			
COc1c(C#N)c2c3ccccc3[nH]c2c2c1c1ccccc1n2C	> 200	> 128	95	5	5
CO[C@H]1/C=C/O[C@@]2(C)Oc3c(C)c(O)c4c(O)c(c(/C=N/N5CCN(C)CC5)c(O)c4c3C2=O)NC(=O)/C(C)=C\C=C\[C@H](C)[C@H](O)[C@@H](C)[C@@H](O)[C@@H](C)[C@H](OC(C)=O)[C@@H]1C [RIFAMPIN]		0.1 (≈ 0.0823 µg/mL)			
COc1c(C#N)c2c3ccccc3[nH]c2c2c1c1ccccc1n2Cc1ccccc1	> 200	44.1 (≈ 17.7 µg/mL)			
NNC(=O)c1ccncc1 [ISONIAZID]		0.6 (≈ 0.0823 µg/mL)			
N#Cc1c(O)c2c3ccccc3n(Cc3ccccc3)c2c2[nH]c3ccccc3c12	1.6 (≈ 0.62 µg/mL)	60.6 (≈ 23.5 µg/mL)			
O=C(O)c1cn(C2CC2)c2cc(N3CCNCC3)c(F)cc2c1=O [CIPROFLOXACIN HYDROCHLORIDE]	0.1				
N#Cc1c(O)c2c3ccccc3[nH]c2c2[nH]c3ccccc3c12	1.6 (≈ 0.476 µg/mL)	15 (≈ 4.46 µg/mL)			
COc1c(C#N)c2c3ccccc3[nH]c2c2[nH]c3ccccc3c12	6.3 (≈ 1.96 µg/mL)	> 128			
COc1c(C#N)c2c3ccccc3n(C)c2c2c1c1ccccc1n2C	> 200	> 128			
Cn1c2ccccc2c2c(O)c(C#N)c3c4ccccc4[nH]c3c21	6.3 (≈ 1.96 µg/mL)	56.6 (≈ 17.6 µg/mL)			
